Test results: paper PMC3068526 (Science (New York, N.Y.), 2010)

How the values were obtained:
cell viability = assay: cell viability; assay type: cell-based; settings: in the concentration range studied
UCP2 mRNA = assay: QRT-PCR of islets and gastric fundus isolated from treated mice; assay type: in vivo, mouse
GHSR-1a receptor = GHSR-1a receptor antagonism; assay type: cell-based
wt mice [1] = assay: weight gain in wt mice fed a high fat diet; assay type: in vivo, mouse
[2] = system: recombinant solubilized or microsomal GOAT; assay: UV crosslinking of biotin-tagged benzoyl-phenylalanine analogs to GOAT; assay type: binding; settings: competitor at 100 μM
Procedure, shortened: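 Solubilized GOAT was UV-crosslinked with biotin-tagged benzophenylalanine-containing probe analogs (L5BP, F4BP) at 5 μM, with or without 100 μM unlabelled test compound as competitor. Cross-linked GOAT was detected on immunoblots with streptavidin, and loading was checked with anti-FLAG.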

GOAT = molecular target: T1, GOAT (Homo sapiens, UniProt Q96T53); assay type: cell-based
T1 sequence (Q96T53 1-435): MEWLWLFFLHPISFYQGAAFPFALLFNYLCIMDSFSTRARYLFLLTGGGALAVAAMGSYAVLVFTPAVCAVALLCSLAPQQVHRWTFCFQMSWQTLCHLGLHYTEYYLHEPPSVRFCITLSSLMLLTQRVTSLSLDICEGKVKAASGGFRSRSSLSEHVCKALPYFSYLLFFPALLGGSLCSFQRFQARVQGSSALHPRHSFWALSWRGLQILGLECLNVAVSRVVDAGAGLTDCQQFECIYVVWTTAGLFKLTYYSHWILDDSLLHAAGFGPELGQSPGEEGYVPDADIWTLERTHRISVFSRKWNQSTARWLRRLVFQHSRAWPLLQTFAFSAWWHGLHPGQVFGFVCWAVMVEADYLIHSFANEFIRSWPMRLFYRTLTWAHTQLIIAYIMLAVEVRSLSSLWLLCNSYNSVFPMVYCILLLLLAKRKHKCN
Procedure, shortened: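 HeLa and HEK cells stably expressing GOAT and preproghrelin were grown in octanoic acid-supplemented medium. Acyl and desacyl ghrelin were measured after test compound exposure, either as a time course at 6 μM in HeLa cells or as a dose-response after 24 h incubation. IC50 was derived from the acyl ghrelin reduction.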

[3] = system: serotonin N-acetyltransferase; assay: in vitro inhibition of serotonin N-acetyltransferase; assay type: biochemical; settings: at 10 μM
human islet cells = assay: insulin response of human islet cells to a glucose challenge; assay type: cell-based; settings: human islet cells pre-treated with compound
wt mice [4] = assay: blood chemistries and blood cell counts after one month of treatment; assay type: in vivo, mouse
[5] = system: recombinant microsomal GOAT; assay: in vitro acyltransferase inhibition assay; assay type: biochemical; settings: 100 nM compound, within 5 min (5 min reaction), radioactive assay
ghrelin knockout animals = assay: intraperitoneal glucose challenge in ghrelin knockout animals; assay type: in vivo, mouse; settings: compared to vehicle or to wt animals analyzed in parallel
PCAF HAT = assay: in vitro inhibition of acetyl-CoA utilizing enzyme PCAF HAT; assay type: biochemical; settings: at 10 μM
[6] = system: wild type (wt) C57BL6 animals; assay: serum acyl and desacyl ghrelin levels in mice after intraperitoneal dosing; assay type: in vivo, mouse; settings: 11 μmol/kg (40 mg/kg) intraperitoneal, wt C57BL6 mice on MCT diet
Procedure, shortened: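 Wild-type C57BL6 mice on a medium-chain triglyceride diet were given a single IP dose of test compound at 11 μmol/kg (40 mg/kg), or the D4-Tat control or vehicle (n = 5). Serum acyl and desacyl ghrelin and percent acyl ghrelin were measured at 6, 12 and 24 h. Standard errors are reported.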

p300 HAT = assay: in vitro inhibition of acetyl-CoA utilizing enzyme p300 HAT; assay type: biochemical; settings: at 10 μM
[7] = system: ghrelin knockout C57BL6 mice; assay: body weight and adiposity in ghrelin knockout mice; assay type: in vivo, mouse
wt C57BL6 mice = assay: body weight and QMR fat/lean mass in wt mice on MCT diet, one month treatment; assay type: in vivo, mouse; settings: 11 μmol/kg IP every 24 h
Procedure, shortened: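 Wild-type C57BL6 mice on a medium-chain triglyceride diet received test compound at 11 μmol/kg IP every 24 h for one month (n = 5) or vehicle (n = 6). Body mass was recorded daily, and fat and lean mass were determined by quantitative magnetic resonance. Standard errors are reported.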

[8] = ghrelin knockout mice on MCT diet, 11 μmol/kg, 1 mo

SMILES: CCCCCCC(SCCNC(=O)CCNC(=O)[C@H](O)C(C)(C)COP(=O)(O)OP(=O)(O)OC[C@H]1O[C@@H](n2cnc3c(N)ncnc32)[C@H](O)[C@@H]1OP(=O)(O)O)C(=O)NC[C@H](NC(=O)[C@H](CO)NC(=O)CN)C(=O)N[C@@H](Cc1ccccc1)C(=O)N[C@@H](CC(C)C)C(=O)N[C@@H](CO)C(=O)N1CCC[C@H]1C(=O)N[C@@H](CCC(=O)O)C(=O)N[C@@H](Cc1c[nH]cn1)C(=O)N[C@@H](CCC(N)=O)C(=O)NCCCCCC(=O)N[C@@H](Cc1ccc(O)cc1)C(=O)NCC(=O)N[C@@H](CCCNC(=N)N)C(=O)N[C@@H](CCCCN)C(=O)N[C@@H](CCCCN)C(=O)N[C@@H](CCCNC(=N)N)C(=O)N[C@@H](CCCNC(=N)N)C(=O)N[C@@H](CCC(N)=O)C(=O)N[C@@H](CCCNC(=N)N)C(=O)N[C@@H](CCCNC(=N)N)C(=O)N[C@@H](CCCNC(=N)N)C(N)=O (stereo partly shown) [GO-CoA-Tat]
- toxicity to cell viability (cell viability): non-toxic
- effects on UCP2 mRNA in the gastric fundus (UCP2 mRNA; gastric fundus from mice treated 24 h prior to isolation, n = 3): non-statistically significant effects
- reduction in UCP2 mRNA in islets (UCP2 mRNA; islets isolated from mice treated 24 h prior to isolation, compared to D4-tat treated mice, n = 3): 20 fold
- levels of insulin, ghrelin, or GHSR mRNAs in islets (UCP2 mRNA; islets isolated from treated mice, compared to D4-tat treated mice): no change
- antagonism of GHSR-1a receptor (GHSR-1a receptor): does not antagonize
- fat mass (wt mice [1]): relative reduction of fat mass
- food intake (wt mice [1]): no effect on food intake
- lean mass (wt mice [1]): without a change in lean mass
- weight gain (wt mice [1]): slowed weight gain
- blocking of cross-linking of F4BP/L5BP analogs to GOAT (competitor) [2]: can be blocked by GO-CoA-Tat
- inhibition of production of desacyl ghrelin (GOAT; GOAT/preproghrelin stably expressing HeLa and HEK cells): not desacyl ghrelin
- exposure time needed for maximal inhibition of acyl ghrelin (GOAT; preproghrelin/GOAT-transfected HeLa and HEK cells, 6 μM in HeLa time course): 24 h
- inhibition of serotonin N-acetyltransferase [3]: less than 15%
- insulin response to a glucose challenge (human islet cells): statistically significant increase in insulin response
- IGF-1 levels (wt mice [4]): lower IGF-1 levels
- blood glucose (wt mice [4]): lower blood glucose
- generalized toxicity by blood chemistries and blood cell counts (wt mice [4]): no evidence of liver, renal, pancreas, or bone marrow toxicities
- GOAT inhibition [5]: Virtually complete GOAT inhibition
- effect in glucose challenge (ghrelin knockout animals): did not have a significant effect
- inhibition of PCAF HAT (PCAF HAT): less than 15%
- serum levels of desacyl ghrelin [6]: no significant effect
- time of maximum inhibition of serum acyl ghrelin after administration [6]: 6 h
- serum levels of acyl ghrelin ([6]; n = 5, 6, 12 and 24 h): decreased serum levels of acyl ghrelin
- inhibition of p300 HAT (p300 HAT): less than 15%
- fat mass (QMR) [7, 8]: did not significantly alter
- lean mass (QMR) [7, 8]: did not significantly alter
- weight ([7]; ghrelin knockout mice on MCT diet, 11 μmol/kg, 1 mo, n = 5 vs vehicle n = 5): did not significantly alter
- weight gain of treated ghrelin knockout mice versus treated age-matched wt mice ([7]; separate long term study, one month of administration): gained more weight
- weight gain (wt C57BL6 mice; n = 5 vs vehicle n = 6): prevented the significant weight gain
- fat mass (QMR) (wt C57BL6 mice; relative to controls): significantly lower fat mass
- lean mass (QMR) (wt C57BL6 mice; relative to controls): but not lean mass
